{"source": "ChEMBL document CHEMBL1136545", "about": "“Novel thieno oxazine analogues as antihyperglycemic and lipid modulating agents” (2003)", "key": {"Mus musculus [1]": {"test_system": "Mus musculus", "assay": "Percentage reduction of plasma glucose (PG) in db/db mice at 3 mg/kg; No effect", "assay_type": "functional, organism-based", "parameters": "dose 3 mg/kg", "summary_of_the_method": "(§1)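 db/db mice were dosed orally at 3 mg/kg for 6 days. Plasma glucose and triglyceride were then measured, and each value is the percentage reduction.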"}, "[2]": {"target": "T1, Peroxisome proliferator-activated receptor gamma (Homo sapiens) (UniProt P37231)", "T1 sequence (whole entry)": "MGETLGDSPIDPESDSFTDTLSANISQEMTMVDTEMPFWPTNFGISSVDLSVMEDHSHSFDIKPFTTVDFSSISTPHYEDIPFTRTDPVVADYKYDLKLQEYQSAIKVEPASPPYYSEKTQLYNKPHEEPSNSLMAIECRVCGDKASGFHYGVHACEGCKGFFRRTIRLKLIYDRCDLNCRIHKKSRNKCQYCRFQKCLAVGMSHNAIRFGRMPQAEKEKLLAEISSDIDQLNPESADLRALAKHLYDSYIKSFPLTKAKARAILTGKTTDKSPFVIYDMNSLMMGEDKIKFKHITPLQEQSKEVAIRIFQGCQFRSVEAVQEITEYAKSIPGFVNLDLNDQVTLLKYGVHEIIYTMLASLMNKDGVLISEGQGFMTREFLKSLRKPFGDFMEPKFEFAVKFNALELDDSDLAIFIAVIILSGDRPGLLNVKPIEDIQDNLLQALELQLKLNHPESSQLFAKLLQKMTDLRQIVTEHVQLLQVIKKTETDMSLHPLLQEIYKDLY", "assay": "Compound was tested for activation of peroxisome proliferator-activated receptor gamma activity at 1 uM concentration by transactivation assay", "summary_of_the_method": "(§2)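 Cell-based PPAR transactivation assay, with receptor activity expressed as fold activation. Each compound was tested at a single concentration, which differed between the PPARα and PPARγ arms.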"}, "Mus musculus [3]": {"test_system": "Mus musculus", "assay": "Percentage reduction of triglyceride (TG) in db/db mice at 3 mg/kg; No effect", "assay_type": "functional, organism-based", "parameters": "dose 3 mg/kg", "summary_of_the_method": "as §1"}, "[4]": {"target": "T2, Peroxisome proliferator-activated receptor alpha (Homo sapiens) (UniProt Q07869)", "T2 sequence (whole entry)": "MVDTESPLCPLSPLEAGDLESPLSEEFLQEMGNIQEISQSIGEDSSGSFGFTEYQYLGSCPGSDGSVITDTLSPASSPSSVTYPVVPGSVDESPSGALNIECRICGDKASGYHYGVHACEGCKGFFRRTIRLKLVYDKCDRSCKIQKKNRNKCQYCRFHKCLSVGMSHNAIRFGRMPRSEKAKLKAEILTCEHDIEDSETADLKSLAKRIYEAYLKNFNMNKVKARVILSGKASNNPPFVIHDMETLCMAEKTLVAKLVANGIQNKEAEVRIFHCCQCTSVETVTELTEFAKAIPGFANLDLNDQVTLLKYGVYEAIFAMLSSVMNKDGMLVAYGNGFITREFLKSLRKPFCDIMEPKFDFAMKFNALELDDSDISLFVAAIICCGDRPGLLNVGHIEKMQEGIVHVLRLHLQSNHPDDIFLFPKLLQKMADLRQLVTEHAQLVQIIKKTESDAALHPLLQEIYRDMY", "assay": "Compound was tested for activation of peroxisome proliferator-activated receptor alpha activity at 50 uM concentration by transactivation assay", "summary_of_the_method": "as §2"}, "Mus musculus [5]": {"test_system": "Mus musculus", "assay": "Percentage reduction of triglyceride (TG) in db/db mice at 3 mg/kg", "assay_type": "functional", "summary_of_the_method": "as §1"}, "Mus musculus [6]": {"test_system": "Mus musculus", "assay": "Percentage reduction of plasma glucose (PG) in db/db mice at 3 mg/kg", "assay_type": "functional", "summary_of_the_method": "as §1"}}, "note": "Activity calls are given as the source filed them. No cut-off for these calls is given here."}
{"smiles": "CCOC(Cc1ccc(OCCN2C(=O)COc3ccsc32)c(OC)c1)C(=O)O", "note": "(stereo not given)", "values": [{"measurement": "Reduction", "setting": "Mus musculus [1]", "result": "inactive"}, {"measurement": "Activity", "setting": "[2]", "result": 1.2}, {"measurement": "Reduction", "setting": "Mus musculus [3]", "result": "inactive"}, {"measurement": "Activity", "setting": "[4]", "result": 0.5}]}
{"smiles": "O=C(O)Cc1ccc(OCCN2C(=O)COc3ccsc32)cc1", "values": [{"measurement": "Reduction", "setting": "Mus musculus [5]", "result": 43, "unit": "%"}, {"measurement": "Activity", "setting": "[2]", "result": 14}, {"measurement": "Reduction", "setting": "Mus musculus [6]", "result": 39, "unit": "%"}, {"measurement": "Activity", "setting": "[4]", "result": 5}]}
{"smiles": "CCOC(Cc1ccc(OCCN2C(=O)COc3ccsc32)c(C)c1)C(=O)O", "note": "(stereo not given)", "values": [{"measurement": "Reduction", "setting": "Mus musculus [5]", "result": 19, "unit": "%"}, {"measurement": "Activity", "setting": "[2]", "result": 18}, {"measurement": "Reduction", "setting": "Mus musculus [6]", "result": 52, "unit": "%"}, {"measurement": "Activity", "setting": "[4]", "result": 1.5}]}
{"smiles": "O=C(O)Cc1ccc(OCCN2C(=O)COc3ccsc32)c(Br)c1", "values": [{"measurement": "Reduction", "setting": "Mus musculus [5]", "result": 14, "unit": "%"}, {"measurement": "Activity", "setting": "[2]", "result": 8}, {"measurement": "Reduction", "setting": "Mus musculus [6]", "result": 21, "unit": "%"}, {"measurement": "Activity", "setting": "[4]", "result": 1.3}]}
{"smiles": "CCOC(Cc1ccc(OCCN2C(=O)COc3ccsc32)cc1)C(=O)O", "note": "(stereo not given)", "values": [{"measurement": "Reduction", "setting": "Mus musculus [5]", "result": 56, "unit": "%"}, {"measurement": "Activity", "setting": "[2]", "result": 16}, {"measurement": "Reduction", "setting": "Mus musculus [6]", "result": 47, "unit": "%"}, {"measurement": "Activity", "setting": "[4]", "result": 8}]}
{"smiles": "CCOC(Cc1ccc(OCCN2C(=O)COc3ccsc32)c(Br)c1)C(=O)O", "note": "(stereo not given)", "values": [{"measurement": "Reduction", "setting": "Mus musculus [5]", "result": 62, "unit": "%"}, {"measurement": "Reduction", "setting": "Mus musculus [1]", "result": "inactive"}, {"measurement": "Activity", "setting": "[2]", "result": 1.2}, {"measurement": "Activity", "setting": "[4]", "result": 8}]}
{"smiles": "O=C(O)Cc1ccc(OCCCN2C(=O)COc3ccsc32)cc1", "values": [{"measurement": "Activity", "setting": "[2]", "result": 5}, {"measurement": "Reduction", "setting": "Mus musculus [6]", "result": 14, "unit": "%"}, {"measurement": "Reduction", "setting": "Mus musculus [3]", "result": "inactive"}, {"measurement": "Activity", "setting": "[4]", "result": 0.5}]}
{"smiles": "CCOC(Cc1ccc(OCCN2C(=O)COc3ccsc32)c(Cl)c1)C(=O)O", "note": "(stereo not given)", "values": [{"measurement": "Reduction", "setting": "Mus musculus [5]", "result": 27, "unit": "%"}, {"measurement": "Activity", "setting": "[2]", "result": 7}, {"measurement": "Reduction", "setting": "Mus musculus [6]", "result": 21, "unit": "%"}, {"measurement": "Activity", "setting": "[4]", "result": 2.5}]}
{"smiles": "CCOC(Cc1cc(Br)c(OCCN2C(=O)COc3ccsc32)c(Br)c1)C(=O)O", "note": "(stereo not given)", "values": [{"measurement": "Reduction", "setting": "Mus musculus [5]", "result": 48, "unit": "%"}, {"measurement": "Reduction", "setting": "Mus musculus [1]", "result": "inactive"}, {"measurement": "Activity", "setting": "[2]", "result": 1.6}, {"measurement": "Activity", "setting": "[4]", "result": 5}]}
{"smiles": "O=C(O)Cc1cc(Br)c(OCCN2C(=O)COc3ccsc32)c(Br)c1", "values": [{"measurement": "Reduction", "setting": "Mus musculus [5]", "result": 15, "unit": "%"}, {"measurement": "Activity", "setting": "[2]", "result": 15}, {"measurement": "Reduction", "setting": "Mus musculus [6]", "result": 43, "unit": "%"}, {"measurement": "Activity", "setting": "[4]", "result": 2}]}
